In ChEMBL document CHEMBL4359865, “Synthesis and evaluation of 2,5-furan, 2,5-thiophene and 3,4-thiophene-based derivatives as CXCR4 inhibitors” (Eur J Med Chem, 2019):

Legend:
[1] = molecular target: C-X-C chemokine receptor type 4 (Homo sapiens) (UniProt P61073); experiment: Inhibition of biotinylated TN14003 binding to CXCR4 in human MDA-MB-231 cells preincubated for 10 mins followed by biotinylated-TN14003 addition measured after 30 mins by streptavidin-rhodamine staining based fluorescence microscopic analysis; format: cell-based
Chain of C-X-C chemokine receptor type 4 (Homo sapiens) (P61073 whole entry): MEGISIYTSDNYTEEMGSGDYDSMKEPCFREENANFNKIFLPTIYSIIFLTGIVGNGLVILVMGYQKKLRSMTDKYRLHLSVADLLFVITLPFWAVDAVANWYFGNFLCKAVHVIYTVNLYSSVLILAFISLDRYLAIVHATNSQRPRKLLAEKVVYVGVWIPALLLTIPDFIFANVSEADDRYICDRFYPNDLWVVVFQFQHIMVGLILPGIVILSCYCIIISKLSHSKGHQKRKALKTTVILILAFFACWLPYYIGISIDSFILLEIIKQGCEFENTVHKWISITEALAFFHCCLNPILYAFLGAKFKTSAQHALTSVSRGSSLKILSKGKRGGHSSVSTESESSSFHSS
Method in brief: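 MDA-MB-231 cells (CXCR4-overexpressing) exposed to compound at 1, 10, 100 and 1000 nM for 10 min at room temperature. Cells fixed in chilled 4% paraformaldehyde, rehydrated in PBS, then stained with 0.05 µg/mL biotinylated TN14003 for 30 min at room temperature, washed three times in PBS, and stained with streptavidin-rhodamine (1:150) for 30 min. Read by fluorescence microscopy. EC taken as the lowest concentration, by order of magnitude, giving a significant drop in fluorescence versus control.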

[2] = molecular target: C-X-C chemokine receptor type 4 (Homo sapiens) (UniProt P61073); experiment: Inhibition of CXCR4-mediated chemotaxis in human MDA-MB-231 cells assessed as reduction in CXCL12alpha-induced cell invasion at 100 nM incubated for 22 hrs by hematoxylin/eosin dye-based matrigel assay relative to control
Method in brief: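 Run in a Matrigel invasion chamber. The bottom chamber held CXCL12 (200 ng/mL). MDA-MB-231 cells were treated with compound at 100 nM, placed in the top chamber, and incubated 22 h in a humidified incubator. Non-invading cells were swabbed off; cells in the bottom chamber were H&E-stained, fixed in methanol and counted. Results given as % inhibition of invasion versus negative control.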

[3] = Toxicity in C57BL/6J mouse at 10 mg/kg, ip; format: organism-based; conditions: in vivo
[4] = test system: Mus musculus; experiment: Antiinflammatory activity in C57BL/6J mouse assessed as inhibition of carrageenan-induced paw edema at 10 mg/kg, ip daily dosed 30 mins after carrageenan challenge and measured after 74 hrs carrageenan challenge and 2 hrs post last dose by caliper method relative to control; format: functional

SMILES | EC [1] [nM] | inhibition [2] [%] | Activity [3] | inhibition in vivo at 10 mg/kg [4] [%]
COc1ccccc1NCc1ccc(CNc2ccccc2OC)s1 | 10 | 52 | Non-Toxic | 
Cc1cccc(NCc2cscc2CNc2cccc(C)c2)c1 | > 1000 |  |  | 
c1ccc(NCc2ccc(CNc3ccccn3)cc2)nc1 |  |  | Non-Toxic | 40
FC(F)(F)c1cccc(NCc2ccc(CNc3cccc(C(F)(F)F)c3)o2)c1 | > 1000 |  |  | 
FC(F)(F)c1ccc(NCc2ccc(CNc3ccc(C(F)(F)F)cc3)o2)cc1 | > 1000 |  |  | 
c1ccc(NCc2ccc(CNc3ccccc3)o2)cc1 | > 1000 |  |  | 
CCc1cccc(NCc2ccc(CNc3cccc(CC)c3)o2)c1 | > 1000 |  |  | 
Clc1cccc(NCc2ccc(CNc3cccc(Cl)c3)o2)c1 | > 1000 |  |  | 
CN1CCN(Cc2ccc(CN3CCN(C)CC3)o2)CC1 | 10 | 82 | Non-Toxic | 
FC(F)(F)c1cccc(NCc2cscc2CNc2cccc(C(F)(F)F)c2)c1 | > 1000 |  |  | 
Fc1cccc(NCc2ccc(CNc3cccc(F)c3)o2)c1 | > 1000 |  |  | 
Clc1cccc(NCc2cscc2CNc2cccc(Cl)c2)c1 | > 1000 |  |  | 
Cc1ccccc1NCc1ccc(CNc2ccccc2C)s1 | 10 | 61 | Non-Toxic | 
c1ccc(NCc2cscc2CNc2ccccc2)cc1 | 10 | 72 | Non-Toxic | 
CCc1ccccc1NCc1ccc(CNc2ccccc2CC)s1 | 1000 |  |  | 
FC(F)(F)c1ccc(NCc2cscc2CNc2ccc(C(F)(F)F)cc2)cc1 | > 1000 |  |  | 
FC(F)(F)c1ccccc1NCc1ccc(CNc2ccccc2C(F)(F)F)o1 | 100 | 24 |  | 

SMILES | EC [1] [nM] | inhibition [2] [%] | Activity [3] | inhibition in vivo at 10 mg/kg [4] [%]
c1cc(CN2CCOCC2)oc1CN1CCOCC1 | 1000 |  |  | 
FC(F)(F)c1ccccc1NCc1ccc(CNc2ccccc2C(F)(F)F)s1 | > 1000 |  |  | 
c1cc(CN2CCOCC2)sc1CN1CCOCC1 | > 1000 |  |  | 
Clc1ccccc1NCc1ccc(CNc2ccccc2Cl)o1 | > 1000 |  |  | 
Clc1ccccc1NCc1ccc(CNc2ccccc2Cl)s1 | 10 | 93 | Non-Toxic | > 5
Fc1cccc(NCc2cscc2CNc2cccc(F)c2)c1 | > 1000 |  |  | 
c1cc(CN2CCSCC2)sc1CN1CCSCC1 | 1 | 88 | Non-Toxic | 
Fc1ccccc1NCc1ccc(CNc2ccccc2F)o1 | 10 | 71 | Non-Toxic | 
CCc1ccccc1NCc1ccc(CNc2ccccc2CC)o1 | 1000 |  |  | 
FC(F)(F)c1cccc(NCc2ccc(CNc3cccc(C(F)(F)F)c3)s2)c1 | 100 | 77 | Non-Toxic | 
COc1ccccc1NCc1ccc(CNc2ccccc2OC)o1 | 100 | 5 |  | 
Cc1ccccc1NCc1ccc(CNc2ccccc2C)o1 | > 1000 |  |  | 
CN1CCN(Cc2ccc(CN3CCN(C)CC3)s2)CC1 | 100 | 86 |  | 
c1cc(CN2CCSCC2)oc1CN1CCSCC1 | 10 | 79 |  | 
COc1cccc(NCc2ccc(CNc3cccc(OC)c3)o2)c1 | > 1000 |  |  | 
Cc1cccc(NCc2ccc(CNc3cccc(C)c3)o2)c1 | > 1000 |  |  | 

Continued, in another order:

EC [1] [nM] | SMILES | inhibition [2] [%] | Activity [3] | inhibition in vivo at 10 mg/kg [4] [%]
> 1000 | COc1ccc(NCc2ccc(CNc3ccc(OC)cc3)o2)cc1 |  |  | 
100 | Fc1ccc(NCc2ccc(CNc3ccc(F)cc3)o2)cc1 | 53 | Non-Toxic | 31
100 | Clc1cccc(NCc2ccc(CNc3cccc(Cl)c3)s2)c1 | 51 | Non-Toxic | 
> 1000 | Cc1ccc(NCc2cscc2CNc2ccc(C)cc2)cc1 |  |  | 
1 | Clc1ccc(NCc2ccc(CNc3ccc(Cl)cc3)s2)cc1 | 22 |  | 
> 1000 | FC(F)(F)c1ccc(NCc2ccc(CNc3ccc(C(F)(F)F)cc3)s2)cc1 |  |  | 
> 1000 | CCc1ccc(NCc2ccc(CNc3ccc(CC)cc3)s2)cc1 |  |  | 
100 | Cc1ccc(NCc2ccc(CNc3ccc(C)cc3)o2)cc1 | 75 | Non-Toxic | 15
> 1000 | Cc1cccc(NCc2ccc(CNc3cccc(C)c3)s2)c1 |  |  | 
> 1000 | CSc1ccc(NCc2ccc(CNc3ccc(SC)cc3)o2)cc1 |  |  | 
10 | COc1ccc(NCc2ccc(CNc3ccc(OC)cc3)s2)cc1 | 84 | Non-Toxic | 
100 | CSc1ccc(NCc2ccc(CNc3ccc(SC)cc3)s2)cc1 | 88 |  | 
1000 | COc1cccc(NCc2ccc(CNc3cccc(OC)c3)s2)c1 |  |  | 
> 1000 | Fc1ccc(NCc2cscc2CNc2ccc(F)cc2)cc1 |  |  | 
> 1000 | CCc1cccc(NCc2ccc(CNc3cccc(CC)c3)s2)c1 |  |  | 
10 | Clc1ccc(NCc2ccc(CNc3ccc(Cl)cc3)o2)cc1 | 48 | Non-Toxic | 17
100 | Cc1ccc(NCc2ccc(CNc3ccc(C)cc3)s2)cc1 | 49 | Non-Toxic | 
1000 | Fc1ccccc1NCc1ccc(CNc2ccccc2F)s1 |  |  | 
> 1000 | Fc1cccc(NCc2ccc(CNc3cccc(F)c3)s2)c1 |  |  | 
> 1000 | CCc1ccc(NCc2cscc2CNc2ccc(CC)cc2)cc1 |  |  | 
> 1000 | Fc1ccc(NCc2ccc(CNc3ccc(F)cc3)s2)cc1 |  |  | 
> 1000 | CCc1ccc(NCc2ccc(CNc3ccc(CC)cc3)o2)cc1 |  |  | 
1 | c1ccc(NCc2ccc(CNc3ccccc3)s2)cc1 | 68 | Non-Toxic | 30
> 1000 | Clc1ccc(NCc2cscc2CNc2ccc(Cl)cc2)cc1 |  |  | 
